CAL PDZ FP-1 – untagged CAL PDZ binding inhibitors, primary screen, biochemical, fluorescence polarization, HTS; AID 602252, 2012; 300,000 tested, 0.92% active; purified CAL PDZ, TMR-peptide fluorescence polarization, 1 h; Golgi-associated PDZ and coiled-coil motif-containing protein (Homo sapiens), Q9HD26; inhibition, % at 24.9 µM;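 active = mean inhibition of at least 30% with at least half of replicates also reaching 30%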
GRK2 aptamer HTS – compounds blocking aptamer binding on GRK2 – biochemical, human GRK2, bead flow cytometry, HTS, primary screen. FAM-aptamer displacement from GRK2. Beta-adrenergic receptor kinase 1 (Homo sapiens), P25098. 330,000 tested, 0.59% active. inhibition of aptamer binding, % at 10 µM. AID 488847, 2010;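 active = inhibition of aptamer binding above 40%, roughly 3 SD of noise, on plates passing a quality check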;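 note: median bead fluorescence of bound FAM aptamer so fluorescent compounds give negative values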
ARNT-TACC3 inh – disruptors of ARNT/TACC3 protein interaction, primary screen, biochemical, AlphaScreen, single concentration. Transforming acidic coiled-coil-containing protein 3 (Homo sapiens), Q9Y6A5. AlphaScreen His-ARNT PAS-B/GST-TACC3 binding, luminescence; TACC3 fragment carries E629A point mutation. inhibition, % at 9.99 µM. AID 623870, 2012. 390,000 tested, 0.66% active;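 active = mean inhibition of replicates at least 50% and at least half of replicates each reaching 50%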
CAL PDZ FP-2 – CAL PDZ peptide-binding inhibitors, primary screen, biochemical, fluorescence polarization, Cer-tagged CAL PDZ, HTS. purified CAL PDZ, TMR-peptide fluorescence polarization, 1 h. inhibition, % at 20 µM. 330,000 tested, 0.02% active. AID 504414, 2011;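 active = highest replicate inhibition of at least 40%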
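Control set: unlabelled peptide and DMSO controls / Material: purified CerCALP PDZ construct / Timing: 1 h incubation at room temperature before polarization reading / Doses: 20 µM, one dose / Detection: fluorescence polarization (mP)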
DDE Tn6 FP inh – inhibitors of Tn6 peptide binding to fibrin DD(E), primary screen, biochemical, fluorescence polarization, human fibrin, Tn6 probe; Fibrin DD(E) TRITC-Tn6 fluorescence polarization displacement; 370,000 tested, 0.21% active; inhibition, % at 8.3 µM; Fibrinogen beta chain (Homo sapiens), P02675;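 active = inhibition above a per-campaign cutoff: mean of compounds within control limits plus 3 SD, cut at about 15% in these data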
Target sequence (P02675 whole entry, looked up): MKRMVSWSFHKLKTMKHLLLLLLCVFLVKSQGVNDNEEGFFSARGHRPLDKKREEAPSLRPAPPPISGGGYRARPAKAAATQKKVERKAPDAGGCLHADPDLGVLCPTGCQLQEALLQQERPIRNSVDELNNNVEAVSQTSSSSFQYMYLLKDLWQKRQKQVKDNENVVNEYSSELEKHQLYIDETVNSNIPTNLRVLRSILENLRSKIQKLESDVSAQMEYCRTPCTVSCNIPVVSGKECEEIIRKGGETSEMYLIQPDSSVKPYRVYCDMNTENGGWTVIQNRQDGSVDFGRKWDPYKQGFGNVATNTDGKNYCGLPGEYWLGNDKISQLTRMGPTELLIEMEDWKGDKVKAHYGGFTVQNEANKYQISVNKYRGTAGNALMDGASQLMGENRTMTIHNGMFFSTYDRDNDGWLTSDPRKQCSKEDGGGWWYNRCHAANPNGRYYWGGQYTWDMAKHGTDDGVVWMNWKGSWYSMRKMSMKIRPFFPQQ
DDE Tn7 FP inh – inhibitors of Tn7 peptide binding to fibrin DD(E), primary screen, biochemical, fluorescence polarization, human fibrin, Tn7 probe. Fibrinogen beta chain (Homo sapiens), P02675. FP displacement of FITC-Tn7 peptide from fibrin DD(E); 0% = median of compound wells per plate. inhibition, % at 8.3 µM. 370,000 tested, 0.13% active. AID 720508, 2013;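 active = inhibition above the mean of compounds falling within the control limits plus 3 SD of them, cut at about 14% in these data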
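assay system = human clot-derived fibrin DD(E) complex | quantity = Fibrin-DD(E) at 2 µM final | timing = 10 min preincubation, 3 h with tracer, room temperature | signal = fluorescence polarization | measure = percent inhibition | benchmarks = high control wells with 10 µM unlabelled Aha-Tn7 peptide (full inhibition) | replicates = singlicate testing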
GRK2 inh confirm – GRK2 aptamer-displacing inhibitors, retest, confirmation, biochemical, cherry pick 1, bead flow cytometry; bead-bound GRK2, FAM-aptamer displacement; shares compounds with GRK2 aptamer HTS; aptamer displacement, % at 10 µM; 2,000 tested, 4% active;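 active = aptamer displacement above 40%, near three times the noise of non-fluorescent compounds, on plates passing quality checks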;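 note: negative values mostly reflect intrinsic compound fluorescence rather than true enhancement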
Aptamer quench SP – aptamer fluorescence quenching in GRK2 counter-screen; shares compounds with GRK2 aptamer HTS; Carboxyfluorescein RNA aptamer on beads, flow cytometry quenching; stronger effect = lower value; fluorescence response (% of DMSO), % at 10 µM; 2,000 tested, under 10 active; AID 504580;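 active = compounds that quench the bead-bound fluorescent RNA probe, cutting fluorescence to under half of the solvent control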;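 note: counterscreen run without GRK2 so only probe quenching by compound is measured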
GRK2 CP2 – GRK2 aptamer-displacing inhibitors, hit retest, confirmation, biochemical, cherry pick 2, bead flow cytometry | AID 504782, 2011 | 360 tested, under 10 active | shares compounds with GRK2 aptamer HTS | bead-bound GRK2, FAM-aptamer displacement | inhibition of aptamer binding, % at 10 µM;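 active = inhibition of aptamer binding above 40%, about triple the noise seen with nonglowing compounds, on plates passing quality control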;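 note: negative values mostly come from compounds that fluoresce themselves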
FAM quench SP – aptamer fluorescence quenching in GRK2 counter-screen; shares compounds with GRK2 aptamer HTS; carboxyfluorescein RNA aptamer beads, flow cytometry quenching; stronger effect = lower value; fluorescence response vs DMSO, % at 10 µM; 360 tested, under 10 active; AID 588494;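 active = response vs DMSO under 50%, meaning signal dropped by over half, treated as fluorescence quencher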;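 note: labelled aptamer on streptavidin beads without GRK2 as a quench counter-screen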
Hits are given with their value; . = inactive; / = not tested or not shown. Shown are actives, neighbours in structure and some others; about 1.8% of the full set was active somewhere.

SMILES | CAL PDZ FP-1 | GRK2 aptamer HTS | ARNT-TACC3 inh | CAL PDZ FP-2 | DDE Tn6 FP inh | DDE Tn7 FP inh | others
COc1ccc(-n2nc(C(=O)NCC(=O)NCCN(C)C)c3ccccc3c2=O)cc1 | . | . | . | . | . | . | GRK2 inh confirm=.;Aptamer quench SP=.
Cn1cnnc1SCC(=O)Nc1ccccc1Oc1ccccc1 | . | 50 | . | . | . | . | GRK2 inh confirm=.;Aptamer quench SP=.
O=C(COC(=O)C1(c2ccc(Cl)cc2)CCCC1)NCc1ccco1 | / | . | . | . | . | . | GRK2 inh confirm=.;Aptamer quench SP=.
CC1CCC2C(=O)N(c3ccccc3OC(=O)c3ccccc3F)C(=O)C2C1 (stereo not drawn) | . | . | . | . | . | .
CC(=O)Oc1ccc(-c2csc(Nc3ccc(S(N)(=O)=O)cc3)n2)cc1 | . | . | . | . | . | .
COC(=O)c1cc2c(ccn2-c2ccc(F)cc2)n1C(C)C | . | 67 | . | . | . | . | GRK2 inh confirm=.;Aptamer quench SP=.
Nc1c2c(nc3ccccc13)N(c1ccccc1)CC2 | / | . | . | . | . | .
CCN(CC)CCNC(=O)CNC(=O)c1nn(-c2ccc(OC)c(OC)c2)c(=O)c2ccccc12 | . | . | . | . | . | . | GRK2 inh confirm=.;Aptamer quench SP=.
CCOc1ccc(CNC(=O)c2cccc(NC(=O)C3=C(C)OCCS3)c2)cc1 | . | . | . | . | . | . | GRK2 inh confirm=.;Aptamer quench SP=.
CC(C)(C)NC(=O)COC(=O)CCC(=O)c1ccc(F)cc1 | . | 99.0 | . | . | . | . | GRK2 inh confirm=.;Aptamer quench SP=.
COC(=O)c1noc(C)c1-c1ccnn1C(=O)c1ccc(C)cc1 | . | 97.0 | . | . | . | . | GRK2 inh confirm=.;Aptamer quench SP=46.0
CC(=O)Oc1ccc2c(=O)c(-c3ccccc3)coc2c1 | . | . | . | . | . | . | GRK2 inh confirm=.;Aptamer quench SP=.
O=C(NCCc1cccs1)C1CC(c2ccccc2F)=NO1 (stereo not drawn) | . | . | . | . | . | .
O=C(O)C[C@H]1C=C[C@H](NC(=O)Nc2ccccc2)[C@@H](CO)O1 | / | / | . | / | / | /
O=C(O)CCC(=O)NC1CCCCCCC1 | . | 65 | . | . | . | . | GRK2 inh confirm=.;Aptamer quench SP=.
C[C@H]1CN([C@@H](C)CO)C(=O)c2cc(NC(=O)Cn3cnnn3)ccc2O[C@@H]1CN(C)Cc1ccc(C(=O)O)cc1 | / | / | . | / | / | /
CCC1CCCCN1C(=S)Nc1ccc(OC(F)F)cc1 (stereo not drawn) | . | . | . | . | . | .
COc1ccc(CC(=O)NNC(=O)COc2ccc(F)cc2)cc1S(=O)(=O)N1CCOCC1 | . | 41.0 | . | . | . | . | GRK2 inh confirm=.;Aptamer quench SP=.

Bioassay records (PubChem BioAssay)
